The results in this text go back to ChEMBL document CHEMBL2169875, “Designing allosteric regulators of thrombin. Monosulfated benzofuran dimers selectively interact with Arg173 of exosite 2 to induce inhibition” (J Med Chem, 2012).

Activity calls are given as the source filed them. The rule behind the calls is not given here. Some results are limits rather than exact numbers.

A short description of series [1]: Inhibition of wild type human plasma alpha-thrombin assessed as spectrozyme TH hydrolysis after 10 mins in absence of exosite 1 ligand HirP. The method in brief:
(§1)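 Buffer was 20 mM Tris-HCl pH 7.4, 100 mM NaCl, 2.5 mM CaCl2, 0.1% PEG 8000. After 10 min, Spectrozyme TH was added and A405 read. Apparent IC50 and efficacy came from a logistic fit with all parameters floating.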

The nature of series [2]: Inhibition of wild type human plasma alpha-thrombin assessed as spectrozyme TH hydrolysis after 10 mins in absence of exosite 2 ligand H8. A digest of the protocol: as §1
A short description of series [3]: Inhibition of wild type human plasma alpha-thrombin assessed as spectrozyme TH hydrolysis after 10 mins in absence of exosite 2 ligand FibP. A digest of the protocol: as §1
A short description of series [4]: Inhibition of wild type human plasma alpha-thrombin assessed as spectrozyme TH hydrolysis after 10 mins in presence of 10 uM exosite 2 ligand H8. Format: cell-free. The method in brief: as §1
The nature of series [5]: Inhibition of recombinant thrombin Lys235Ala mutant expressed in BHK cells assessed as spectrozyme TH hydrolysis after 10 mins. The series is classed as cell-based. A digest of the protocol:
(§2)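 Recombinant thrombins (wild type or Ala mutants) made as prothrombin-1 in BHK cells, purified by HPC4 immunoaffinity, activated, and active-site titrated. About 5 nM enzyme was incubated 10 min at 25 °C with inhibitor in 20 mM Tris-HCl pH 7.4, 100 mM NaCl, 2.5 mM CaCl2, 0.1% PEG 8000. Spectrozyme TH was then added, and the initial A405 rate was read. The dose-response of fractional residual activity was fitted to a logistic equation for IC50, Hill slope and efficacy.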

The species entered for series [6] is Homo sapiens. Briefly: Inhibition of wild type human plasma alpha-thrombin assessed as spectrozyme TH hydrolysis after 10 mins in presence of exosite 1 ligand HirP. The series is classed as cell-free. A digest of the protocol: as §1
In the next series the test system is BHK. Briefly: Inhibition of recombinant thrombin Arg93,97,101Ala mutant expressed in BHK cells assessed as spectrozyme TH hydrolysis at 0.25 to 12.5 mM after 10 mins. The series is classed as cell-based.
The target in series [7] is T1, Prothrombin (Homo sapiens, UniProt P00734). Briefly: Inhibition of recombinant wild type thrombin expressed in BHK cells assessed as spectrozyme TH hydrolysis after 10 mins. The series is classed as cell-based. The method in brief: as §2
The nature of series [8]: Inhibition of recombinant thrombin Lys169Ala mutant expressed in BHK cells assessed as spectrozyme TH hydrolysis after 10 mins. The series is classed as cell-based. A digest of the protocol: as §2
A further series relates to A549. Briefly: Cytotoxicity against human A549 cells assessed as cell viability up to 420 uM after 120 hrs by MTT assay. Format: cell-based. The settings on record: a549, 120 h. A digest of the protocol:
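A549 cells in DMEM with 10% heat-inactivated FBS were kept at 37 °C, 5% CO2. Cells were seeded at 30,000 per well for 4 h, then exposed to medium or varying compound concentrations (aqueous stock) for 120 h at 37 °C. MTT was added for 10 h, followed by SDS/DMF lysis for 10 h. Three experiments were run, analysed by one-way ANOVA with Dunnett's test.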
In general terms: Formazan colour is commonly taken as a measure of viable cells.

In series [9] the target is T1, Prothrombin. Briefly: Inhibition of recombinant wild type thrombin expressed in BHK cells assessed as spectrozyme TH hydrolysis at 0.25 to 12.5 mM after 10 mins. Format: cell-based.
Series [10] in a line: Inhibition of wild type human plasma alpha-thrombin assessed as spectrozyme TH hydrolysis after 10 mins by spectrophotometric analysis in absence of exosite 2 ligand UFH. The method in brief: as §1
The nature of series [11]: Inhibition of wild type human plasma alpha-thrombin assessed as spectrozyme TH hydrolysis after 10 mins in presence of 6.5 uM exosite 2 ligand FibP. Format: cell-free. A digest of the protocol:
as §1

The next series addresses Coagulation factor X (Homo sapiens, UniProt P00742). Briefly: Inhibition of human plasma F10a assessed as spectrozyme TH hydrolysis after 10 mins. A digest of the protocol: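 Chromogenic assay of human plasma factor Xa (4 nM final) at 25 °C in 20 mM Tris-HCl pH 7.4, 100 mM NaCl, 2.5 mM CaCl2, 0.1% PEG 8000. Inhibitor dilutions (from 0.25–12.5 mM stocks) incubated with enzyme 10 min, then 1 mM Spectrozyme TH stock added. Initial rate at 405 nm gave fractional residual activity. Fitting the logistic equation yielded apparent IC50, Hill slope and efficacy ΔY.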

Series [12] can be described thus: Inhibition of recombinant thrombin Arg175Ala mutant expressed in BHK cells assessed as spectrozyme TH hydrolysis after 10 mins. The series is classed as cell-based. The method in brief:
as §2

The nature of series [13]: Partial competitive inhibition of wild type human plasma alpha-thrombin assessed as spectrozyme TH hydrolysis after 10 mins in presence of 48 uM exosite 2 ligand UFH. The series is classed as cell-free. The method in brief:
as §1

The nature of series [14]: Inhibition of recombinant thrombin Arg93,97,101Ala mutant expressed in BHK cells assessed as spectrozyme TH hydrolysis after 10 mins. The series is classed as cell-based. The method in brief:
as §2

The species named for series [15] is Homo sapiens. Briefly: Binding affinity to human antithrombin by spectrofluorometric analysis.

Sequence of Coagulation factor X (P00742 41-179 limits assumed): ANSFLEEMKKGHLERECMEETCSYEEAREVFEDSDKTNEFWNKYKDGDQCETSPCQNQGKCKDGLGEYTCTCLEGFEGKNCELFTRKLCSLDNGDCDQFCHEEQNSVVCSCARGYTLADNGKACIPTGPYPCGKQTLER
Sequence of Coagulation factor X (P00742 235-488 limits assumed): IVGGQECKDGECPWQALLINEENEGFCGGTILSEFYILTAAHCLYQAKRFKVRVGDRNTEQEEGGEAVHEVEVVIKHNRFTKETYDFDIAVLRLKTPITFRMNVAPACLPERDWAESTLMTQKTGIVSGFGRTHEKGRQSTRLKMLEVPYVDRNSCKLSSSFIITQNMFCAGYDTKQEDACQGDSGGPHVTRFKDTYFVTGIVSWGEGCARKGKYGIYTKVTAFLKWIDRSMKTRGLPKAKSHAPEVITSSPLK

Take `COc1cc2oc(C)c(C(=O)O)c2cc1OCc1oc2cc(OC)c(OS(=O)(=O)O)cc2c1C(=O)O`: in series [1], the IC50 is greater than 500 µM.

For the molecule `COCCOC(=O)c1c(C)oc2cc(OC)c(OCc3oc4cc(OC)c(OS(=O)(=O)O)cc4c3C(=O)OCCOC)cc12`, the IC50 in [1] was found to be 16.9 µM.

Take `CCOC(=O)c1c(C)oc2cc(OCC)c(OCc3oc4cc(OCC)c(OS(=O)(=O)O)cc4c3C(=O)OCC)cc12`: in series [1], the IC50 worked out at 4.5 µM.

Take `CCOC(=O)c1c(C)oc2cc(OC)c(OCc3oc4cc(OC)c(OS(=O)(=O)[O-])cc4c3C(=O)OCC)cc12.[Na+]`: the IC50 in [1] was found to be 6.2 µM; in [2], 2.7 µM; in series [3], 7.9 µM; in series [4], 3.7 µM; in series [5] it was 4.9 µM; at Prothrombin [7], 5.5 µM. Moreover, the IC50 is 4.9 µM in series [8]; 8.8 µM in series [10]; 118 µM in series [11]; greater than 300 µM at Coagulation factor X; 4.9 µM in series [12]; 36.1 µM in [13]. The IC50 in series [14] was found to be 5 µM. Further, in the series filed under Homo sapiens [6], the inhibition entry is “Active”. The inhibition was found to be 70% with BHK and 30% at Prothrombin [9]. Also, the Activity result in the series on A549 is “Non-toxic”.

With `CCOC(=O)c1c(C)oc2cc(OC(C)C)c(OCc3oc4cc(OC(C)C)c(OS(=O)(=O)O)cc4c3C(=O)OCC)cc12`, the IC50 in series [1] was found to be 1.3 µM.

On to `COC(=O)c1c(C)oc2cc(OC)c(OCc3oc4cc(OC)c(OS(=O)(=O)O)cc4c3C(=O)OC)cc12`, for which the IC50 in series [1] came out at 31.9 µM.

Molecule `CO[C@H]1O[C@H](COS(=O)(=O)O)[C@@H](O[C@@H]2O[C@@H](C(=O)O)[C@@H](O[C@H]3O[C@H](COS(=O)(=O)O)[C@@H](O[C@@H]4O[C@H](C(=O)O)[C@@H](O[C@H]5O[C@H](COS(=O)(=O)O)[C@@H](O)[C@H](O)[C@H]5NS(=O)(=O)O)[C@H](O)[C@H]4O)[C@H](OS(=O)(=O)O)[C@H]3NS(=O)(=O)O)[C@H](O)[C@H]2OS(=O)(=O)O)[C@H](O)[C@H]1NS(=O)(=O)O` registered an Activity in the series filed under Homo sapiens [15] of 50 nM.

One may read the IC50 as the concentration needed to halve the response being measured. By inhibition is commonly meant the change of the read-out against control, counted positive when it falls.
